Converted amounts (≈) assume the structure as drawn. The source made the active and inactive calls. The calls are words filed in the database; no cut-off is given here.
How the values were obtained:
Homo sapiens = species on record: Homo sapiens; experiment: Inhibition of human RBX1-catalyzed CUL2(CTD) neddylation assessed as reduction in transfer of N-terminal cys-tagged NEDD8 from UBE2M to CUL2-CTD at 12.5 uM measured up to 6 mins by pulse-chase assay
Method in brief: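 In vitro pulse-chase monitoring NEDD8 transfer from UBE2M to the CUL2 C-terminal domain, stimulated by DCN1 together with RBX1. The CUL2 domain stands in for cullins 1-5. The assay is a variation of a previously published pulse-chase format, also run against each of the five DCN family members.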

BJ = experiment: Growth inhibition of human BJ cells; assay type: cell-based
Method in brief: (§1)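 In vitro monolayer proliferation assay in BJ cells (normal fibroblasts lacking DCN1 amplification) and HCC95 cells (squamous cell carcinoma line carrying DCN1 amplification). EC50 is reported as mean ± standard deviation from at least one experiment run in triplicate. A ">" value means less than 50% growth inhibition at the highest concentration tested.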

HCC95 = experiment: Growth inhibition of human HCC95 cells; assay type: functional, cell-based; method in brief: as §1
[1] = target: T1, DCN1-like protein 4 (Homo sapiens) (UniProt Q92564); experiment: Inhibition of human DCN4-mediated cullin neddylation assessed as reduction in transfer of fluorescein-5-maleimide-tagged NEDD8 from N-terminally acetylated human UBE2M to CUL2-CTD at 50 uM measured for 1 min by pulse-chase assay
T1 sequence (whole entry): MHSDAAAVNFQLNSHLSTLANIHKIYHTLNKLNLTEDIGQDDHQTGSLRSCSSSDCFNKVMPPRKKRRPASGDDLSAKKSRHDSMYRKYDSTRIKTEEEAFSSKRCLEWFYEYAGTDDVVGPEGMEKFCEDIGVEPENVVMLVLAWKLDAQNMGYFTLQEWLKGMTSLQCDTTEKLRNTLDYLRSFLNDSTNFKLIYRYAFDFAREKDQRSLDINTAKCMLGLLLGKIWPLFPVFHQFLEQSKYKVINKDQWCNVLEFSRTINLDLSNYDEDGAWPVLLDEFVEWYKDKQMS

[2] = Solubility of the compound at pH 7.4 after 18 hrs by UV-spectroscopy; assay type: physicochemical; details: buffer
Method in brief: (§2)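 Measured in triplicate within at least one experiment; values reported as mean ± standard deviation.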

DCN1-like protein 1 [3] = target: T2, DCN1-like protein 1 (Homo sapiens, UniProt Q96GG9); experiment: Binding affinity biotinylated human GST-tagged DCN1 by ITC method
T2 sequence (Q96GG9 whole entry): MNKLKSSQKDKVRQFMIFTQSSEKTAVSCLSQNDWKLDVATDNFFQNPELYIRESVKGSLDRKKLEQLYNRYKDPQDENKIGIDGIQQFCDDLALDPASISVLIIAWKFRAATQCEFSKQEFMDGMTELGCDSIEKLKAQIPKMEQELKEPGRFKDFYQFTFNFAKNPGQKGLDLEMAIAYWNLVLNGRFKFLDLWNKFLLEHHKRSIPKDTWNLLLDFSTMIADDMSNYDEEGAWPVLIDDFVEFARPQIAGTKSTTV

[4] = target: DCN1-like protein 2 (Homo sapiens) (UniProt Q6PH85); experiment: Inhibition of human DCN2-mediated cullin neddylation assessed as reduction in transfer of fluorescein-5-maleimide-tagged NEDD8 from N-terminally acetylated human UBE2M to CUL2-CTD at 12.5 and 50 uM measured for 10 sec by pulse-chase assay
Chain of DCN1-like protein 2 (Homo sapiens) (Q6PH85 whole entry): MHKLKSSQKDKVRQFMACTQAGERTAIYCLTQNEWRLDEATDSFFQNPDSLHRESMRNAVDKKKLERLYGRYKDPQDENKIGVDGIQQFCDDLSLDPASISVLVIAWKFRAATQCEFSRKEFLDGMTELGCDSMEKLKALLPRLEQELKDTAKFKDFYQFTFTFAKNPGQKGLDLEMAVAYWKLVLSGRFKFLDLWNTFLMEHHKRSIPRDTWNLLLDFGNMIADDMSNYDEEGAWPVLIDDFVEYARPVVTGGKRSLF

[5] = target: NEDD8 activating enzyme (Homo sapiens) (UniProt Q8TBC4+Q13564); experiment: Inhibition of human NAE1-UBA3 E1 activating enzyme assessed as reduction in CUL3 neddylation by measuring inhibition of UBE2M thiol-ester formation at 50 uM up to 60 mins by pulse-chase assay; assay type: protein-complex assay
[6] = target: T3, DCN1-like protein 3 (Homo sapiens) (UniProt Q8IWE4); experiment: Inhibition of human DCN3-mediated cullin neddylation assessed as reduction in transfer of fluorescein-5-maleimide-tagged NEDD8 from N-terminally acetylated human UBE2M to CUL2-CTD at 50 uM measured for 2 mins by pulse-chase assay
T3 sequence (whole entry): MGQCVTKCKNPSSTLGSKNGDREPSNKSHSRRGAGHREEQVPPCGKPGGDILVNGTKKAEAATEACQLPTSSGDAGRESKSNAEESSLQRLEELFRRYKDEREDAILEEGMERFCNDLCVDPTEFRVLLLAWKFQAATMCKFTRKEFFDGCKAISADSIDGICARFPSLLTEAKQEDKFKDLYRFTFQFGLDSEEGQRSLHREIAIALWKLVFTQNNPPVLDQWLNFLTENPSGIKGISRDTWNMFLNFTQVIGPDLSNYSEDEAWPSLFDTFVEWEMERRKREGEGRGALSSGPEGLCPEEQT

DCN1-like protein 1 [7] = target: T2, DCN1-like protein 1
[8] = target: T3, DCN1-like protein 3 (Homo sapiens); experiment: Inhibition of human DCN3 stimulated N-terminal cys-tagged NEDD8 transfer from UBE2F to CUL2(CTD)-RBX1 at 10 uM measured up to 2 mins by pulse-chase assay
[9] = target: T4, DCN1-like protein 5 (Homo sapiens) (UniProt Q9BTE7); experiment: Inhibition of human DCN5-mediated cullin neddylation assessed as reduction in transfer of fluorescein-5-maleimide-tagged NEDD8 from N-terminally acetylated human UBE2M to CUL2-CTD at 50 uM measured for 1 min by pulse-chase assay
T4 sequence (whole entry): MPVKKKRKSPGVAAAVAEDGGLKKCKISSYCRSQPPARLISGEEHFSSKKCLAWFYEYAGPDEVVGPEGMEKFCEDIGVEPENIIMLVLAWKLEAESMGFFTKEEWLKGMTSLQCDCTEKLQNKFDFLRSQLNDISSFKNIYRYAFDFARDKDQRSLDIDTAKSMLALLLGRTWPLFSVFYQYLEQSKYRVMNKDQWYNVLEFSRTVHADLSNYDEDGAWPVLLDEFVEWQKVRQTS

DCN1-like protein 1 [10] = target: T2, DCN1-like protein 1; experiment: Inhibition of human DCN1-mediated cullin neddylation assessed as reduction in transfer of fluorescein-5-maleimide-tagged NEDD8 from N-terminally acetylated human UBE2M to CUL2-CTD measured for 10 sec by pulse-chase assay
[11] = Permeability of the compound at 10 uM by PAMPA; assay type: ADME; method in brief: as §2

Compound	inhibition (Homo sapiens)	EC50 (BJ) [nM]	EC50 (HCC95) [nM]	inhibition [1]	solubility at 18 h [2] [µM]	Kd (DCN1-like protein 1 [3]) [nM]	inhibition [4]	inhibition [5]	inhibition [6]	IC50 (DCN1-like protein 1 [7]) [nM]	inhibition [8]	inhibition [9]	EC50 (DCN1-like protein 1 [10]) [nM]	permeability ([11]; pampa, 10 µM) [×10⁻⁶ cm/s]	Papp at 10 µM ([11]; PAMPA, read-out: permeability) [×10⁻⁶ cm/s]
CCCC(C)N1CCC(N(Cc2ccccc2)C(=O)Nc2cccc(C(F)(F)F)c2)CC1 (centres undefined)	inactive	> 40000	47000	inactive	57 (≈ 25.5 µg/mL)	140	Active	inactive	inactive	62	inactive	inactive	79	1400	–
CCCCN1CCC(N(Cc2ccccc2)C(=O)Nc2cccc(C(F)(F)F)c2)CC1	inactive	> 40000	> 40000	–	70 (≈ 30.3 µg/mL)	700	–	inactive	–	260	inactive	–	140	–	> 2200

From ChEMBL document CHEMBL4219151, “Piperidinyl Ureas Chemically Control Defective in Cullin Neddylation 1 (DCN1)-Mediated Cullin Neddylation” (J Med Chem, 2018)
